Assay results taken from ChEMBL document CHEMBL1932986, “Synthesis and in vitro antimycobacterial activity of compounds derived from (R)- and (S)-2-amino-1-butanol - The crucial role of the configuration” (Eur J Med Chem, 2012).
Calls of active or inactive are those of the source.

What was measured:
Bacillus subtilis [1] = experiment: Antibacterial activity against Bacillus subtilis ATCC 6633 assessed as concentration required to produce >11 mm of zone of inhibition after 24 hrs by agar diffusion test; type: functional
In short: (§1)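 Agar diffusion: wells in agar filled with […] DMSO solution of compound at various concentrations; diameter of clear zone around application point measured. Bacteria grown 24 h at 37 °C on nutrient agar. Compounds first screened at 50 mg/ml; those active then tested at lower concentrations. Bracketed value = lowest concentration (mg/ml) giving zone >11 mm, reported only if activity retained at ≤1.25 mg/ml.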

Acinetobacter johnsonii [2] = experiment: Antibacterial activity against Acinetobacter johnsonii ATCC 17909 at 2 mg/ml after 24 hrs by agar diffusion test; type: functional; in short: as §1
Saccharomyces cerevisiae [3] = experiment: Antifungal activity against Saccharomyces cerevisiae ATCC 9763 assessed as concentration required to produce >11 mm of zone of inhibition after 72 hrs by agar diffusion test; type: functional
In short: (§2)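 Agar diffusion: yeasts grown on yeast peptone dextrose agar and fungi on potato dextrose agar. Wells are filled with […] of compound solution in DMSO at various concentrations, and the clear-zone diameter is measured. Bracketed values give the lowest concentration (mg/ml) that produces a zone >11 mm. A first screen is run at 50 mg/ml.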

Priestia megaterium [4] = experiment: Antibacterial activity against Bacillus megaterium NRRL 1353895 at 50 mg/ml after 24 hrs by agar diffusion test; type: functional; settings: NRRL 1353895, 24 h, read-out: DIZ; in short: as §1
Micrococcus luteus [5] = experiment: Antibacterial activity against Sarcina lutea ATCC 9341 at 2 mg/ml after 24 hrs by agar diffusion test; type: functional, organism-based; in short: as §1
Escherichia coli [6] = experiment: Antibacterial activity against Escherichia coli ATCC 8739 at 50 mg/ml after 24 hrs by agar diffusion test; type: functional; settings: ATCC 8739, 24 h, read-out: DIZ; in short: as §1
Priestia megaterium [7] = experiment: Antibacterial activity against Bacillus megaterium NRRL 1353895 at 2 mg/ml after 24 hrs by agar diffusion test; type: functional, organism-based; in short: as §1
Penicillium chrysogenum [8] = experiment: Antifungal activity against Penicillium chrysogenum CECT 2802 at 2 mg/ml after 72 hrs by agar diffusion test; type: functional, organism-based; in short: as §2
Acinetobacter johnsonii [9] = experiment: Antibacterial activity against Acinetobacter johnsonii ATCC 17909 assessed as concentration required to produce >11 mm of zone of inhibition after 24 hrs by agar diffusion test; type: functional; in short: as §1
Bacillus subtilis [10] = experiment: Antibacterial activity against Bacillus subtilis ATCC 6633 at 2 mg/ml after 24 hrs by agar diffusion test; type: functional, organism-based; in short: as §1
Staphylococcus aureus [11] = experiment: Antibacterial activity against Staphylococcus aureus NRRL B 313 at 50 mg/ml after 24 hrs by agar diffusion test; type: functional; settings: NRRL B 313, 24 h, read-out: DIZ
In short: (§3)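 Agar diffusion: bacteria grown 24 h at 37 °C on nutrient agar. Wells in the agar are filled with […] of compound solution in DMSO at various concentrations. The diameter of the clear zone around the application point is measured. Bracketed values give the lowest concentration (mg/ml) that produces a zone >11 mm. A first screen is run at 50 mg/ml.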

Saccharomyces cerevisiae [12] = experiment: Antifungal activity against Saccharomyces cerevisiae ATCC 9763 at 2 mg/ml after 72 hrs by agar diffusion test; type: functional, organism-based; in short: as §2
Bacillus cereus [13] = experiment: Antibacterial activity against Bacillus cereus ATCC 11778 at 2 mg/ml after 24 hrs by agar diffusion test; type: functional, organism-based; in short: as §1
Bacillus [14] = experiment: Antibacterial activity against Bacillus idosus B 241 at 50 mg/ml after 24 hrs by agar diffusion test; type: functional; settings: B 241, 24 h, read-out: DIZ; in short: as §1
[15] = test system: Mycobacterium tuberculosis; experiment: Antimycobacterial activity against Mycobacterium tuberculosis H37Rv after 45 days; type: functional
In short: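 Canetti proportion method. Compound in DMSO is added to Löwenstein–Jensen egg medium before coagulation (30 min, 85 °C), tested at three levels plus a lower one where needed. Tubes are inoculated with H37Rv at 10⁵ cells/ml and incubated 45 days at 37 °C. Colony counts versus drug-free control give percentage inhibition.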

Penicillium chrysogenum [16] = experiment: Antifungal activity against Penicillium chrysogenum CECT 2802 at 50 mg/ml after 72 hrs by agar diffusion test; type: functional; settings: CECT 2802, 72 h, read-out: DIZ; in short: as §2
Priestia megaterium [17] = experiment: Antibacterial activity against Bacillus megaterium NRRL 1353895 assessed as concentration required to produce >11 mm of zone of inhibition after 24 hrs by agar diffusion test; type: functional; in short: as §1
Bacillus [18] = experiment: Antibacterial activity against Bacillus idosus B 241 at 2 mg/ml after 24 hrs by agar diffusion test; type: functional, organism-based; in short: as §1
Bacillus mycoides [19] = experiment: Antibacterial activity against Bacillus mycoides DSMZ 274 assessed as concentration required to produce >11 mm of zone of inhibition after 24 hrs by agar diffusion test; type: functional; in short: as §1
Escherichia coli [20] = experiment: Antibacterial activity against Escherichia coli ATCC 8739 assessed as concentration required to produce >11 mm of zone of inhibition after 24 hrs by agar diffusion test; type: functional; in short: as §1
Bacillus [21] = experiment: Antibacterial activity against Bacillus idosus B 241 assessed as concentration required to produce >11 mm of zone of inhibition after 24 hrs by agar diffusion test; type: functional; in short: as §1
Acinetobacter johnsonii [22] = experiment: Antibacterial activity against Acinetobacter johnsonii ATCC 17909 at 50 mg/ml after 24 hrs by agar diffusion test; type: functional; settings: ATCC 17909, 24 h, read-out: DIZ; in short: as §1
Staphylococcus aureus [23] = experiment: Antibacterial activity against Staphylococcus aureus NRRL B 313 assessed as concentration required to produce >11 mm of zone of inhibition after 24 hrs by agar diffusion test; type: functional; in short: as §3
Bacillus mycoides [24] = experiment: Antibacterial activity against Bacillus mycoides DSMZ 274 at 50 mg/ml after 24 hrs by agar diffusion test; type: functional; settings: DSMZ 274, 24 h, read-out: DIZ; in short: as §1
Candida tropicalis [25] = experiment: Antifungal activity against Candida tropicalis ATCC 20336 at 2 mg/ml after 72 hrs by agar diffusion test; type: functional, organism-based; in short: as §2
Bacillus mycoides [26] = experiment: Antibacterial activity against Bacillus mycoides DSMZ 274 at 2 mg/ml after 24 hrs by agar diffusion test; type: functional, organism-based; in short: as §1
Micrococcus luteus [27] = experiment: Antibacterial activity against Micrococcus luteus ATCC 9631 at 2 mg/ml after 24 hrs by agar diffusion test; type: functional, organism-based; in short: as §1
Bacillus cereus [28] = experiment: Antibacterial activity against Bacillus cereus ATCC 11778 at 50 mg/ml after 24 hrs by agar diffusion test; type: functional; settings: ATCC 11778, 24 h, read-out: DIZ; in short: as §1
Bacillus subtilis [29] = experiment: Antibacterial activity against Bacillus subtilis ATCC 6633 at 50 mg/ml after 24 hrs by agar diffusion test; type: functional; settings: ATCC 6633, 24 h, read-out: DIZ; in short: as §1
Escherichia coli [30] = experiment: Antibacterial activity against Escherichia coli ATCC 8739 at 2 mg/ml after 24 hrs by agar diffusion test; type: functional, organism-based; in short: as §1
Bacillus cereus [31] = experiment: Antibacterial activity against Bacillus cereus ATCC 11778 assessed as concentration required to produce >11 mm of zone of inhibition after 24 hrs by agar diffusion test; type: functional; in short: as §1
Candida tropicalis [32] = experiment: Antifungal activity against Candida tropicalis ATCC 20336 assessed as concentration required to produce >11 mm of zone of inhibition after 72 hrs by agar diffusion test; type: functional; in short: as §2
Candida tropicalis [33] = experiment: Antifungal activity against Candida tropicalis ATCC 20336 at 50 mg/ml after 72 hrs by agar diffusion test; type: functional; settings: ATCC 20336, 72 h, read-out: DIZ; in short: as §2
Micrococcus luteus [34] = experiment: Antibacterial activity against Sarcina lutea ATCC 9341 at 50 mg/ml after 24 hrs by agar diffusion test; type: functional; settings: ATCC 9341, 24 h, read-out: DIZ; in short: as §3
Staphylococcus aureus [35] = experiment: Antibacterial activity against Staphylococcus aureus NRRL B 313 at 2 mg/ml after 24 hrs by agar diffusion test; type: functional, organism-based; in short: as §3
Micrococcus luteus [36] = experiment: Antibacterial activity against Micrococcus luteus ATCC 9631 at 50 mg/ml after 24 hrs by agar diffusion test; type: functional; settings: ATCC 9631, 24 h, read-out: DIZ; in short: as §1
Saccharomyces cerevisiae [37] = experiment: Antifungal activity against Saccharomyces cerevisiae ATCC 9763 at 50 mg/ml after 72 hrs by agar diffusion test; type: functional; settings: ATCC 9763, 72 h, read-out: DIZ; in short: as §2

CC[C@H](CO)NCc1ccc2c(c1)Cc1ccccc1-2
20 mm: zone of inhibition at 50000 µg/mL (Bacillus mycoides [24]) | zone of inhibition at 50000 µg/mL (Saccharomyces cerevisiae [37])
16 mm: zone of inhibition at 50000 µg/mL (Priestia megaterium [4]) | zone of inhibition at 50000 µg/mL (Escherichia coli [6]) | zone of inhibition at 50000 µg/mL (Bacillus cereus [28]) | zone of inhibition at 50000 µg/mL (Micrococcus luteus [36])
inactive: diameter of the inhibition zone (DIZ) (Acinetobacter johnsonii [2]) | diameter of the inhibition zone (DIZ) (Micrococcus luteus [5]) | diameter of the inhibition zone (DIZ) (Priestia megaterium [7]) | diameter of the inhibition zone (DIZ) (Penicillium chrysogenum [8]) | diameter of the inhibition zone (DIZ) (Bacillus subtilis [10]) | diameter of the inhibition zone (DIZ) (Saccharomyces cerevisiae [12]) | diameter of the inhibition zone (DIZ) (Bacillus cereus [13]) | diameter of the inhibition zone (DIZ) (Bacillus [18]) | diameter of the inhibition zone (DIZ) (Candida tropicalis [25]) | diameter of the inhibition zone (DIZ) (Bacillus mycoides [26]) | diameter of the inhibition zone (DIZ) (Micrococcus luteus [27]) | diameter of the inhibition zone (DIZ) (Escherichia coli [30]) | diameter of the inhibition zone (DIZ) (Staphylococcus aureus [35])
18.7 µM: MIC [15]
17 mm: zone of inhibition at 50000 µg/mL (Staphylococcus aureus [11]) | zone of inhibition at 50000 µg/mL (Bacillus [14]) | zone of inhibition at 50000 µg/mL (Acinetobacter johnsonii [22])
0.06 mg/mL: Activity (Candida tropicalis [32])
30 mm: zone of inhibition at 50000 µg/mL (Penicillium chrysogenum [16])
21 mm: zone of inhibition at 50000 µg/mL (Candida tropicalis [33])
0.6 mg/mL: Activity (Bacillus [21])
18 mm: zone of inhibition at 50000 µg/mL (Bacillus subtilis [29]) | zone of inhibition at 50000 µg/mL (Micrococcus luteus [34])
1.25 mg/mL: Activity (Bacillus subtilis [1]) | Activity (Saccharomyces cerevisiae [3]) | Activity (Acinetobacter johnsonii [9]) | Activity (Priestia megaterium [17]) | Activity (Bacillus mycoides [19]) | Activity (Escherichia coli [20]) | Activity (Staphylococcus aureus [23]) | Activity (Bacillus cereus [31])
